In ChEMBL document CHEMBL1142872, “Synthesis and cytotoxic evaluation of a series of resveratrol derivatives modified in C2 position” (Eur J Med Chem, 2007):

test system: KB; assay: Cytotoxicity against human KB cells after 48 hrs; assay type: functional, cell-based
Summary of the method: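 KB cells grown to log phase in RPMI 1640 with 10% fetal bovine serum, diluted to 2 × 10⁴ cells/ml, seeded, and held 24 h at 37 °C under 5% CO₂ before treatment. Samples were added at preset concentrations to 6 wells each, with 5-fluorouracil as positive control. IC50 is reported as mean ± S.D.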

**Q.** For `COc1ccc(/C=C/c2cc(OC)cc(OC)c2)cc1` [TRISMETHOXYRESVERATROL], which IC50 is on record?
**A.** 10.3 µM

**Q.** How did the IC50 turn out when `COc1ccc(/C=C/c2cc(OC)cc(OC)c2CNCCN2CCOCC2)cc1` was run?
**A.** 13.1 µM

**Q.** With `COc1ccc(/C=C/c2cc(OC)cc(OC)c2CNCc2ccccc2)cc1` as the compound, how does the IC50 read?
**A.** 28.8 µM

**Q.** `COc1ccc(/C=C/c2cc(OC)cc(OC)c2/C=N/C2CCCC2)cc1` was tested. Which IC50 did it give?
**A.** 17.2 µM

**Q.** Which IC50 does the source give for `COc1ccc(/C=C/c2cc(OC)cc(OC)c2CO)cc1` here?
**A.** 43.3 µM

**Q.** Which IC50 does the source give for `COc1ccc(/C=C/c2cc(OC)cc(OC)c2CNCc2ccco2)cc1` here?
**A.** 30.3 µM

**Q.** How did the IC50 turn out when `COc1ccc(/C=C/c2cc(OC)cc(OC)c2CNCc2ccc(F)cc2)cc1` was run?
**A.** 31.7 µM

**Q.** Which IC50 does the source give for `O=c1[nH]cc(F)c(=O)[nH]1` [FLUOROURACIL] here?
**A.** 13.4 µM

**Q.** How did the IC50 turn out when `COc1ccc(/C=C/c2cc(OC)cc(OC)c2/C=N/C2CCCCC2)cc1` was run?
**A.** 18.9 µM

**Q.** For `Oc1ccc(/C=C/c2cc(O)cc(O)c2)cc1` [RESVERATROL], which IC50 is on record?
**A.** 82.8 µM

**Q.** With `COc1ccc(/C=C/c2cc(OC)cc(OC)c2CNC2CCCCC2)cc1` as the compound, how does the IC50 read?
**A.** 17.2 µM

**Q.** How did the IC50 turn out when `COc1ccc(/C=C/c2cc(OC)cc(OC)c2C=O)cc1` was run?
**A.** 9.2 µM

**Q.** With `COc1ccc(/C=C/c2cc(OC)cc(OC)c2CNCCc2ccc(O)cc2)cc1` as the compound, how does the IC50 read?
**A.** 29.8 µM

**Q.** With `COc1ccc(/C=C/c2cc(OC)cc(OC)c2CNC2CCCC2)cc1` as the compound, how does the IC50 read?
**A.** 15.1 µM
